Assay results taken from ChEMBL document CHEMBL4689842, “EUbOPEN Chemogenomics Library wave 1” (2021).

Tested on: Fibroblast
Assay: Multiplex assay against human fibroblast
Assay type: toxicity, cell-based
How it was run: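 Compound was added to live cells that had been stained at seeding with Hoechst33342, BioTracker Green Microtubule Cytoskeleton Dye, MitoTracker Red and Annexin V Alexa Fluor 680, and imaging followed on a CQ1 microscope at 37°C and 5% CO2. CellPathfinder machine-learning gating divided cells into Hoechst high-intensity objects or normal cells, normal cells into healthy, pyknosed or fragmented nuclei, and pyknosed cells into mitotic or apoptotic. Tubulin, mitochondrial-mass and membrane-permeability phenotypes are per cents of healthy-nucleus cells.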

[1] = 12 h, 1 µM, compound concentration 1 uM, replicate 1
[2] = 12 h, 1 µM, compound concentration 1 uM, replicate 2
[3] = 12 h, 10 µM, compound concentration 10 uM, replicate 1
[4] = 12 h, 10 µM, compound concentration 10 uM, replicate 2
[5] = 24 h, 1 µM, compound concentration 1 uM, replicate 1
[6] = 24 h, 1 µM, compound concentration 1 uM, replicate 2
[7] = 24 h, 10 µM, compound concentration 10 uM, replicate 1
[8] = 24 h, 10 µM, compound concentration 10 uM, replicate 2
[9] = 48 h, 1 µM, compound concentration 1 uM, replicate 1
[10] = 48 h, 1 µM, compound concentration 1 uM, replicate 2
[11] = 48 h, 10 µM, compound concentration 10 uM, replicate 1
[12] = 48 h, 10 µM, compound concentration 10 uM, replicate 2

O=C(Nc1ccc(-c2ccnc(Nc3ccc(N4CCOCC4)cc3)n2)cc1)[C@@H]1CCCN1
Population Apoptotic (%) [1]: 58%
Population Fragmented Nuclei (%) [1]: 25%
Population Healthy Nuclei (%) [1]: 41%
Population Hoechst High Intensity Objects (%) [1]: 13%
Population Membrane Permeable-Phenotype (%) [1]: 36%
Population Mitochondria Different-Phenotype (%) [1]: 11%
Population Mitotic Cells (%) [1]: 41%
Population Normal (%) [1]: 87%
Population Pyknosed Nuclei (%) [1]: 33%
Population Tubulin-Different-Phenotype (%) [1]: 47%
Total Cell Count [1]: 100
Population Apoptotic (%) [2]: 33%
Population Fragmented Nuclei (%) [2]: 13%
Population Healthy Nuclei (%) [2]: 76%
Population Hoechst High Intensity Objects (%) [2]: 7%
Population Membrane Permeable-Phenotype (%) [2]: 4%
Population Mitochondria Different-Phenotype (%) [2]: 10%
Population Mitotic Cells (%) [2]: 66%
Population Normal (%) [2]: 92%
Population Pyknosed Nuclei (%) [2]: 10%
Population Tubulin-Different-Phenotype (%) [2]: 10%
Total Cell Count [2]: 65
Population Apoptotic (%) [3]: 39%
Population Fragmented Nuclei (%) [3]: 35%
Population Healthy Nuclei (%) [3]: 30%
Population Hoechst High Intensity Objects (%) [3]: 13%
Population Membrane Permeable-Phenotype (%) [3]: 28%
Population Mitochondria Different-Phenotype (%) [3]: 25%
Population Mitotic Cells (%) [3]: 60%
Population Normal (%) [3]: 86%
Population Pyknosed Nuclei (%) [3]: 33%
Population Tubulin-Different-Phenotype (%) [3]: 74%
Total Cell Count [3]: 146
Population Apoptotic (%) [4]: 77%
Population Fragmented Nuclei (%) [4]: 7%
Population Healthy Nuclei (%) [4]: 77%
Population Hoechst High Intensity Objects (%) [4]: 5%
Population Membrane Permeable-Phenotype (%) [4]: 8%
Population Mitochondria Different-Phenotype (%) [4]: 28%
Population Mitotic Cells (%) [4]: 22%
Population Normal (%) [4]: 94%
Population Pyknosed Nuclei (%) [4]: 14%
Population Tubulin-Different-Phenotype (%) [4]: 44%
Total Cell Count [4]: 65
Population Apoptotic (%) [5]: 52%
Population Fragmented Nuclei (%) [5]: 24%
Population Healthy Nuclei (%) [5]: 52%
Population Hoechst High Intensity Objects (%) [5]: 9%
Population Membrane Permeable-Phenotype (%) [5]: 22%
Population Mitochondria Different-Phenotype (%) [5]: 6%
Population Mitotic Cells (%) [5]: 47%
Population Normal (%) [5]: 91%
Population Pyknosed Nuclei (%) [5]: 23%
Population Tubulin-Different-Phenotype (%) [5]: 35%
Total Cell Count [5]: 100
Population Apoptotic (%) [6]: 60%
Population Fragmented Nuclei (%) [6]: 7%
Population Healthy Nuclei (%) [6]: 85%
Population Hoechst High Intensity Objects (%) [6]: 6%
Population Membrane Permeable-Phenotype (%) [6]: 3%
Population Mitochondria Different-Phenotype (%) [6]: 19%
Population Mitotic Cells (%) [6]: 40%
Population Normal (%) [6]: 93%
Population Pyknosed Nuclei (%) [6]: 7%
Population Tubulin-Different-Phenotype (%) [6]: 10%
Total Cell Count [6]: 63
Population Apoptotic (%) [7]: 57%
Population Fragmented Nuclei (%) [7]: 37%
Population Healthy Nuclei (%) [7]: 48%
Population Hoechst High Intensity Objects (%) [7]: 12%
Population Membrane Permeable-Phenotype (%) [7]: 16%
Population Mitochondria Different-Phenotype (%) [7]: 21%
Population Mitotic Cells (%) [7]: 42%
Population Normal (%) [7]: 87%
Population Pyknosed Nuclei (%) [7]: 13%
Population Tubulin-Different-Phenotype (%) [7]: 74%
Total Cell Count [7]: 156
Population Apoptotic (%) [8]: 58%
Population Fragmented Nuclei (%) [8]: 18%
Population Healthy Nuclei (%) [8]: 64%
Population Hoechst High Intensity Objects (%) [8]: 1%
Population Membrane Permeable-Phenotype (%) [8]: 13%
Population Mitochondria Different-Phenotype (%) [8]: 17%
Population Mitotic Cells (%) [8]: 41%
Population Normal (%) [8]: 98%
Population Pyknosed Nuclei (%) [8]: 17%
Population Tubulin-Different-Phenotype (%) [8]: 22%
Total Cell Count [8]: 72
Population Apoptotic (%) [9]: 60%
Population Fragmented Nuclei (%) [9]: 29%
Population Healthy Nuclei (%) [9]: 60%
Population Hoechst High Intensity Objects (%) [9]: 9%
Population Membrane Permeable-Phenotype (%) [9]: 26%
Population Mitochondria Different-Phenotype (%) [9]: 4%
Population Mitotic Cells (%) [9]: 40%
Population Normal (%) [9]: 90%
Population Pyknosed Nuclei (%) [9]: 9%
Population Tubulin-Different-Phenotype (%) [9]: 27%
Total Cell Count [9]: 111
Population Apoptotic (%) [10]: 50%
Population Fragmented Nuclei (%) [10]: 18%
Population Healthy Nuclei (%) [10]: 76%
Population Membrane Permeable-Phenotype (%) [10]: 18%
Population Mitotic Cells (%) [10]: 50%
Population Pyknosed Nuclei (%) [10]: 4%
Population Tubulin-Different-Phenotype (%) [10]: 30%
Total Cell Count [10]: 101
Population Apoptotic (%) [11]: 83%
Population Fragmented Nuclei (%) [11]: 44%
Population Healthy Nuclei (%) [11]: 50%
Population Hoechst High Intensity Objects (%) [11]: 22%
Population Membrane Permeable-Phenotype (%) [11]: 15%
Population Mitochondria Different-Phenotype (%) [11]: 2%
Population Mitotic Cells (%) [11]: 16%
Population Normal (%) [11]: 77%
Population Pyknosed Nuclei (%) [11]: 4%
Population Tubulin-Different-Phenotype (%) [11]: 61%
Total Cell Count [11]: 179
Population Apoptotic (%) [12]: 33%
Population Fragmented Nuclei (%) [12]: 32%
Population Healthy Nuclei (%) [12]: 64%
Population Hoechst High Intensity Objects (%) [12]: 6%
Population Membrane Permeable-Phenotype (%) [12]: 20%
Population Mitochondria Different-Phenotype (%) [12]: 3%
Population Mitotic Cells (%) [12]: 66%
Population Normal (%) [12]: 93%
Population Pyknosed Nuclei (%) [12]: 3%
Population Tubulin-Different-Phenotype (%) [12]: 53%
Total Cell Count [12]: 99
